These results are taken from ChEMBL document CHEMBL1123146, “Design, synthesis, and evaluation of omega-iodovinyl- and omega-iodoalkyl-substituted methyl-branched long-chain fatty acids” (J Med Chem, 1985).

The test system of data set [1] is Rattus norvegicus. Briefly: Concentration was measured in kidney tissue of unfasted Fischer 344 rats administered intravenously after 30 minute (radiolabeled with [123I]-. The class given is ADME, organism-based. To be noted: in vivo, iv, 0.5 h.
For data set [2], the system named is Rattus norvegicus. Briefly: Concentration was measured in blood tissue of unfasted Fischer 344 rats administered intravenously after 30 minute (radiolabeled with [125I]-. The class given is ADME, organism-based. The following applies: in vivo, iv, 0.5 h, in the assay text read “fasted” for “unfasted”.
The subject of data set [3] is Rattus norvegicus. Briefly: Concentration was measured in lungs tissue of unfasted Fischer 344 rats administered intravenously after 30 minute (radiolabeled with [125I]-. The class given is ADME, organism-based, Lung. The following applies: in vivo, iv, 0.5 h. The procedure, abridged: (§1)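 Female Fischer 344 rats, 10-12 weeks old, 170-200 g, with food and water ad libitum. The 125I-fatty acid was taken up in ethanol, added dropwise to stirred 6% BSA at ~40 °C (final ethanol 10%), filtered, and given as 0.5 mL via lateral tail vein under ether anesthesia. Rats were killed by cervical fracture; blood was taken by cardiac puncture. Organs were rinsed, blotted, weighed and gamma-counted against injectate standards to give %ID/g. Five rats per time point.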

The test system of data set [4] is Rattus norvegicus. Briefly: Concentration was measured in thyroid tissue of unfasted Fischer 344 rats administered intravenously after 5 minute (radiolabeled with [125I]-. The following applies: in vivo, iv, 5 min. The class given is ADME, organism-based, Thyroid gland. In outline: (§2)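 Female Fischer 344 rats, 10–12 weeks old (170–200 g), with food and water ad libitum, five per time point. The radioiodinated fatty acid was dissolved in ethanol, added to 6% BSA at ~40 °C (final 10% ethanol), filtered, and injected into a lateral tail vein (0.5 mL) under ether anesthesia. Blood was taken by cardiac puncture; organs were rinsed, blotted, weighed and gamma-counted against injectate standards. Output is % injected dose/g.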

Data set [5] deals with Rattus norvegicus. Briefly: Concentration was measured in tissue of unfasted Fischer 344 rats administered intravenously after 60 minute (radiolabeled with [125I]-. The class given is ADME, organism-based. The following applies: in vivo, iv, 1 h. In outline:
as §2

Data set [6] relates to Rattus norvegicus. Briefly: Concentration was measured in liver tissue of unfasted Fischer 344 rats administered intravenously after 4 hr (radiolabeled with [123I]-. The class given is ADME, organism-based. The following applies: in vivo, iv.
The test system of data set [7] is Rattus norvegicus. Briefly: Concentration was measured in kidney tissue of unfasted Fischer 344 rats administered intravenously after 60 minute (radiolabeled with [123I]-. The class given is ADME, organism-based. To be noted: in vivo, iv, 1 h.
For data set [8], the system named is Rattus norvegicus. Briefly: Concentration was measured in liver tissue of unfasted Fischer 344 rats administered intravenously after 5 minute (radiolabeled with [125I]-. The class given is ADME, organism-based. To be noted: in vivo, iv, 5 min. In outline: as §1
The test system of data set [9] is Rattus norvegicus. Briefly: Concentration was measured in kidney tissue of unfasted Fischer 344 rats administered intravenously after 4 hr (radiolabeled with [125I]-. The class given is ADME, organism-based. To be noted: in vivo, iv.
The subject of data set [10] is Rattus norvegicus. Briefly: Concentration was measured in mean heart/blood tissue of unfasted Fischer 344 rats administered intravenously after 4 hr (radiolabeled with [123I]-. The class given is ADME, organism-based. To be noted: in vivo, iv.
Data set [11] has as its system Rattus norvegicus. Briefly: Concentration was measured in lungs tissue of unfasted Fischer 344 rats administered intravenously after 60 minute (radiolabeled with [125I]-. The class given is ADME, organism-based, Lung. To be noted: in vivo, iv, 1 h. The procedure, abridged:
as §1

In data set [12] the test system is Rattus norvegicus. Briefly: Concentration was measured in heart tissue of unfasted Fischer 344 rats, administered intravenous, after 5 minute (radiolabeled with [125I]-. The class given is ADME, organism-based. To be noted: in vivo, 5 min. The procedure, abridged:
as §1

Data set [13] relates to Rattus norvegicus. Briefly: Concentration was measured in mean heart/blood tissue of unfasted Fischer 344 rats administered intravenously after 4 hr (radiolabeled with [125I]-. The class given is ADME, organism-based. To be noted: other tissue, iv.
For data set [14], the system named is Rattus norvegicus. Briefly: Concentration was measured in liver tissue of fasted Fischer 344 rats administered intravenously after 4 hr (radiolabeled with [125I]-. To be noted: in vivo, iv.
The subject of data set [15] is Rattus norvegicus. Briefly: Concentration was measured in kidney tissue of unfasted Fischer 344 rats administered intravenously after 30 minute (radiolabeled with [125I]-. The class given is ADME, organism-based. To be noted: in vivo, iv, 0.5 h. In outline: as §1
Data set [16] has as its system Rattus norvegicus. Briefly: Concentration was measured in liver tissue of unfasted Fischer 344 rats administered intravenously after 5 minute (radiolabeled with [123I]-. The class given is ADME, organism-based. To be noted: in vivo, iv, 5 min.

For the molecule `CC(CCCCCCCCCCCCCC/C=C/I)CC(=O)O.O=C(O)CCCCCCCCCCCCCCCC/C=C/I` (stereo unspecified), the Distribution turned out to be 1.03% in the data set on Rattus norvegicus [1]; 0.77% in the data set with Rattus norvegicus [2]; 0.96% with Rattus norvegicus [3]; 16.7% in the data set with Rattus norvegicus [4]; 82.9% in the data set with Rattus norvegicus [5]; 1.83% in the data set with Rattus norvegicus [6]. In addition, the Distribution is on record as 0.96% in the data set with Rattus norvegicus [7]; 6.48% in the data set on Rattus norvegicus [8]; 0.66% in the data set with Rattus norvegicus [9]; 0.96% in the data set with Rattus norvegicus [10]; 0.89% in the data set with Rattus norvegicus [11]; 4.89% in the data set with Rattus norvegicus [12]. Further, the Distribution was 2.6% in the data set on Rattus norvegicus [13], 1.11% in the data set with Rattus norvegicus [14], 0.91% in the data set with Rattus norvegicus [15] and 4.87% with Rattus norvegicus [16].
